MC4R antag cAMP: antagonists of human melanocortin 4 receptor (MC4R); P32245; MC4R-expressing cells, MTII-stimulated cAMP, LANCE TR-FRET; inhibition, % at 6.5 µM; actives 0.48% (n = 360,000);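 active means inhibition above its plate's cutoff, the mean of tested wells on that plate plus 3 SD, cut at about 29% in these data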;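 further: 0% = Melanotan II alone and 100% = Melanotan II plus saturating MCL0020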
Target sequence (P32245 whole entry, looked up): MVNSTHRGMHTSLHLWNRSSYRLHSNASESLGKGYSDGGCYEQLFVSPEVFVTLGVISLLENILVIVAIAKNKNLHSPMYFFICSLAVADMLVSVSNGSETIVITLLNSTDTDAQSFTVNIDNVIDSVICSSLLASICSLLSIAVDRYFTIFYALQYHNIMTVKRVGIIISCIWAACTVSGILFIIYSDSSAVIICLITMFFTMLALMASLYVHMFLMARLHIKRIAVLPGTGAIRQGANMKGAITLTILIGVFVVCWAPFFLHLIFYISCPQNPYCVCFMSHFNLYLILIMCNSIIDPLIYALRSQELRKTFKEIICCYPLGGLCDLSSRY
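System – human MC4R-expressing U2OS cells · Also added – Melanotan II · Dosing – one concentration, 6.5 µM nominal · Timing – 30-min compound, 1-h challenge, 1-h detection, room temperature · Measured by – Eu-cAMP/anti-cAMP TR-FRET, emission 671 nm · Replicates – singlicate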
MC4R ag barr: activates human MC4R beta-arrestin recruitment; U2OS MC4R beta-arrestin complementation, luminescence; percent of melanotan II response, DMSO zero; activation, % at 8.9 µM; actives 0.98% (n = 360,000); AID 540308;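 active means activation above a per-plate cutoff, the mean activation of sample wells on that plate plus 3 SD, cut at about 8% in these data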
Bfl-1 A1 inh: inhibitors of the anti-apoptotic protein A1, read as caspase activation. MEF A1-2A-BIM cells, Caspase-Glo 3/7 luminescence, 3 h; percent of clofoctol response, vehicle zero. caspase activation, % (test concentration not listed). actives 0.066% (n = 330,000);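 active means over half of replicate activation scores above 10%, or exactly half above 10 with the replicate mean above 10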
Granule exo inh: blocks lytic granule exocytosis. TALL-104 LAMP-1 surface exposure, flow cytometry; cells stimulated with thapsigargin and PMA. inhibition, % at 10 µM. actives 0.66% (n = 360,000). AID 651702;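 active means inhibition above about 55%, limit read from the data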
HGIII-sPLA2 inh: Blocks human group III sPLA2 activity; Q9NZ20; QFRET BODIPY PC-A2 liposome hydrolysis, fluorescence; inhibition, % at 12.2 µM; actives 0.56% (n = 370,000); AID 743126;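 active means inhibition above mean plus 3 SD of compounds lying within the high and low control bounds, cut at about 19% in these data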;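 further: 0% = median of test compound wells and 100% = no enzyme DMSO wells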
NTR1 agonist: activates human neurotensin receptor 1 | AID 493036 | activation, % at 20 µM | NTR1-U2OS beta-arrestin-GFP spot imaging, agonist mode | P30989 | actives 0.17% (n = 330,000);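 active means activation at or above 40% of the spot to cytoplasm intensity ratio, with at least 20 cells analyzed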;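 further: 0% = DMSO without peptide and 100% = 100 nM NTR1 peptide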
sPLA2 confirm: human GIII-sPLA2 inhibition, confirmation; shares compounds with HGIII-sPLA2 inh; recombinant hGIII-sPLA2, BODIPY PC-A2 QFRET fluorescence; inhibition, % at 12.2 µM; actives 34% (n = 2,000);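 active means mean inhibition across triplicates above the hit cutoff set in the earlier primary screen, cut at about 19% in these data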;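 further: 0% = enzyme with DMSO and 100% = DMSO wells lacking enzyme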
535nm interf: 535nm fluorescence interference, HGIII-sPLA2 counter-screen. BODIPY FL product fluorescence interference, QFRET. inhibition, % at 12.2 µM. shares compounds with HGIII-sPLA2 inh. actives 8.5% (n = 2,000);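 active means average inhibition above the solvent-only control mean plus 3 SD, cut at about 6% in these data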;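 further: 0% = DMSO with substrate plus product and 100% = DMSO with substrate alone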
BODIPY interf DR: 535nm optical interference dose response, HGIII-sPLA2 counter-screen. shares compounds with HGIII-sPLA2 inh. BODIPY FL product fluorescence interference, cell-free. IC50, µM. 240 tested, under 10 active;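 active means IC50 at or below 10 µM; inactive means IC50 above 10 µM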
* marks the source's active call; other numbers are inactive results; u = inconclusive; x = not tested or not shown. An excerpt weighted towards active compounds, which were near 2.5% of everything screened.

SMILES	MC4R antag cAMP	MC4R ag barr	Bfl-1 A1 inh	Granule exo inh	HGIII-sPLA2 inh	NTR1 agonist	sPLA2 confirm	535nm interf	others
Cc1oc2cc3oc(=O)c(CCC(=O)N(C)CC(=O)O)c(C)c3cc2c1C	-3	0	0	-2	23*	-1	6	-4
COc1ccc(NCc2ccc([N+](=O)[O-])s2)c(OC)c1	0	-2	0	5	25*	x	13	3
O=C(N/N=C/c1c(O)ccc2ccccc12)c1ccc(Br)o1	8	-2	0	2	19*	9	-2	-2
C=CCNC(=S)NNC(=O)c1csc(C)c1C	7	1	0	-4	24*	-2	21*	-7
Cn1c(-c2cccc3ccccc23)n[nH]c1=S	0	-3	0	0	20*	-2	5	-4
COC(=O)Cn1c(=NC(=O)c2ccc(Cl)s2)sc2cc(F)ccc21	-1	4	1	-3	13	-1	x	x
NC(Cc1ccc(Cl)cc1)c1csc(Nc2cc(Oc3ccccc3)ncn2)n1 (stereo unspecified)	-1	7	x	18	27*	x	20*	-13
COc1ccc2c(c1)C1NC(=S)N[C@@](C)(O2)C1C(=O)Nc1ccccc1 (stereo partly specified)	8	-2	0	2	21*	2	24*	-3
N#C/C(C(N)=O)=c1/ccc2c(c1)N1C3=C(CCCC3)CC3CCCCC31N=2 (stereo unspecified)	x	x	-1	x	26*	8	45*	1	BODIPY interf DR=>122
Cc1ccc2[nH]c(O)c(N=Nc3ccccc3C)c2c1	0	0	1	0	10	5	x	x
Cc1cccc(NC(=O)CN2CCN(C(=O)C3CCC3)CC2)c1C	2	-2	-1	3	21*	1	-7	-5
CCOC(=O)C(=O)Nc1ccc([N+](=O)[O-])cc1OC	1	0	0	4	23*	1	-1	-1
COc1ccc(-c2n(CC(=O)OC3CC(C)CCC3C(C)C)c3ccccc3[n+]2C)cc1 (stereo unspecified)	-2	3	x	37	-1	x	x	x
COC(=O)c1cc(-c2ccc(C(C)=O)cc2)c(=O)n2c1CCC2	x	x	x	x	-5	x	x	x
CCCCC(=O)NC(c1ccc(Cl)cc1Cl)c1ccc2cccnc2c1O (stereo unspecified)	-2	-1	0	8	21*	4	30*	-3
CCOc1ccc(/C=C(\C#N)C(=O)Nc2cccnc2)cc1	2	-1	0	-1	-4	0	x	x
COC(=O)C1=C(C)N(Cc2ccc(C(F)(F)F)cc2)C(=NCc2ccc(OC)cc2)NC1c1ccccc1 (stereo unspecified)	x	x	x	x	21*	x	-24	-35
O=C(NNc1nc2ccc(Cl)cc2s1)c1cc(-c2cccs2)nc2ccccc12	0	0	0	12	28*	22	35*	13*
Cc1ccc(C(=O)Nc2ccccc2N2CCOCC2)cc1S(=O)(=O)N1CCOCC1	9	-3	0	6	12	0	x	x
COc1cc(C(=O)N/C(=C\c2cn(C)c3ccccc23)C(=O)NCCCn2ccnc2)cc(OC)c1OC	-4	-2	0	0	-6	0	x	x
S=c1[nH]nc(-c2ccc3c(c2)OCO3)n1-c1ccccc1	2	1	0	-2	25*	0	23*	-2
Cc1ccc(CN[C@@H]2CC[C@@]34CCCN3C(=O)CCC[C@H]4C2)o1	x	x	x	x	-2	x	x	x
C/C(=N\Nc1ncc(Cl)cc1Cl)c1ccc2c(c1)OCO2	21	-3	-3	3	20*	2	4	-5
N#C/C(=C/c1ccc(-c2ccc([N+](=O)[O-])cc2)o1)C(=O)Nc1nc(-c2cccs2)cs1	7	-1	x	-2	-8	x	x	x
COc1cc(-c2n[nH]c(=S)n2-c2cccc(C(F)(F)F)c2)cc(OC)c1OC	2	-2	2	7	26*	-1	25*	-1
SMILES	MC4R antag cAMP	MC4R ag barr	Bfl-1 A1 inh	Granule exo inh	HGIII-sPLA2 inh	NTR1 agonist	sPLA2 confirm	535nm interf	others
Cc1cc(C)nc(Sc2ccc([N+](=O)[O-])cc2[N+](=O)[O-])n1	0	0	0	5	20*	2	3	-1
CSc1ccc(CN2CCN(CC=C(C)C)C(CCO)C2)cc1 (stereo unspecified)	0	-2	0	3	-5	2	x	x
CN(C)C(CNC(=O)c1cnc(Cl)c(Cl)c1)c1ccccc1 (stereo unspecified)	13	-1	-1	7	21*	6	-3	-10
S=C(NCc1ccccn1)Nc1cccc(Cl)c1	-3	1	-1	-5	5	1	x	x
CC(C)Oc1ccccc1OCCN(C)C	15	1	0	0	3	2	x	x
Cc1cc(OC(=O)c2cccc(C(F)(F)F)c2)c([N+](=O)[O-])c(=O)[nH]1	0	-3	0	-5	22*	1	-4	-4
NC(=S)NN=Cc1nccc2c(C(F)(F)C(F)(F)C(F)(F)F)cccc12	-2	-1	x	5	31*	x	39*	-4	BODIPY interf DR=>122
C/C(=N\OCc1nc2ccccc2c(=O)n1/N=C/c1cc(C)cc([N+](=O)[O-])c1O)c1ccccc1	13	0	1	-1	22*	3	33*	8.8*
CN(C(=O)c1cccc(NC(=O)Cc2ccc(NC(=O)C3CCCN(C(=O)C4CCC4)C3)cc2)c1)C1CC1 (stereo unspecified)	-8	-3	x	-2	0	x	x	x
COc1ccc(N2CCN(C(=S)NC(=O)c3cccs3)CC2)c([N+](=O)[O-])c1	2	-5	0	-2	26*	0	28*	2
CCCCCCCCN1CCS(=O)(=O)N(Cc2ccc(F)cc2)C(C(=O)OC)C1 (stereo unspecified)	x	x	x	x	1	x	x	x
CCOC(=O)CSC1=C(C#N)C(c2sccc2C)C(C(C)=O)=C(C)N1 (stereo unspecified)	6	1	u	0	4	2	x	x
Cc1cccc(NC(=O)COC(=O)c2ccc3c(=O)n4c(nc3c2)CCC4)c1	17	-1	0	0	-4	2	x	x
CN(C)S(=O)(=O)c1cccc(NC(=S)N/N=C/c2cc(Br)ccc2O)c1	-7	-3	0	-1	39*	25	28*	11*
CCc1ccc(NC(=S)Nc2ccc3cn[nH]c3c2)cc1	9	-3	0	-1	19*	0	11	-6

Assay outcomes deposited in PubChem by several laboratories.
